{"data": "Results collected from several papers", "cell line": "A549", "effect on": "cell growth or viability", "note": "Lines come from different studies, so protocols differ."}
{"Structure (SMILES)": "CC(C)(C)[C@H](N)C(=O)Nc1ccccc1/N=c1\\cc(-c2ccc3c(c2)OCO3)oc2ccccc12", "method": "CCK-8", "concentration": "1 µM", "measurement": "inhibition", "result": "3.13%"}
{"Structure (SMILES)": "COc1ccc(NC(=O)NCc2cn(Cc3ccc(C)cc3)nn2)cc1", "method": "CCK-8", "concentration": "20 µM", "time": "72 h", "measurement": "viability", "result": "70.4%"}
{"Structure (SMILES)": "CCOc1ccc(-c2cc(C(=O)O)c(-c3ccc(Cl)cc3)o2)cc1", "method": "MTT", "time": "48 h", "measurement": "EC50", "result": "75 µM"}
{"Structure (SMILES)": "N#CSCCCCOc1ccc2c(-c3ccccc3)cc(=O)oc2c1", "method": "SRB", "measurement": "GI50", "result": "36 µM"}
{"Structure (SMILES)": "CCCCCCCCCCCCCCCCCCOc1ccc(CC(=O)OCC[N+](C)(C)C)cc1", "method": "SRB", "concentration": "10 µM", "measurement": "inhibition", "result": "5.41%"}
{"Structure (SMILES)": "O=C(NCc1cn(Cc2ccc(Br)cc2)nn1)Nc1ccc(Cl)cc1", "method": "CCK-8", "concentration": "50 µM", "time": "72 h", "measurement": "viability", "result": "97%"}
{"Structure (SMILES)": "NCCC(=O)Nc1ccccc1/N=c1\\cc(-c2ccc3oc(N)nc3c2)oc2ccccc12", "method": "CCK-8", "concentration": "1 µM", "measurement": "inhibition", "result": "14.5%"}
{"Structure (SMILES)": "COc1ccc(NC(=O)Nc2cccc(-c3cn(Cc4ccccc4C)nn3)c2)cc1", "method": "CCK-8", "concentration": "50 µM", "time": "72 h", "measurement": "viability", "result": "212%"}
{"Structure (SMILES)": "N[C@@H](CO)C(=O)Nc1ccccc1/N=c1\\cc(-c2ccc3c(c2)OCO3)oc2ccccc12", "method": "CCK-8", "concentration": "1 µM", "measurement": "inhibition", "result": "-0.16%"}
{"Structure (SMILES)": "CCCCCCCCCCCCCCCCCCOCC(COP(=O)([O-])OCC[N+](C)(C)C)OC (stereo not drawn)", "method": "SRB", "concentration": "10 µM", "measurement": "inhibition", "result": "2.5%"}
{"Structure (SMILES)": "O=C(Nc1ccc(-c2cn(Cc3ccc(Br)cc3)nn2)cc1)Nc1ccccc1Br", "method": "CCK-8", "concentration": "20 µM", "time": "72 h", "measurement": "viability", "result": "77.3%"}
{"Structure (SMILES)": "[NH2][Pt]([NH2])([Cl])[Cl]", "method": "SRB", "measurement": "GI50", "result": "4.9 µM"}
{"Structure (SMILES)": "CCCCCCCCCCCCCCCCCCOc1ccccc1CC(=O)OCC[N+](C)(C)C", "method": "SRB", "concentration": "10 µM", "measurement": "inhibition", "result": "88.5%"}
{"Structure (SMILES)": "COc1ccc2/c(=N/c3ccccc3NC(=O)N3CCOCC3)cc(-c3ccc4c(c3)OCCO4)oc2c1", "method": "CCK-8", "concentration": "1 µM", "measurement": "inhibition", "result": "2.09%"}
{"Structure (SMILES)": "O=C(Nc1ccc(Cl)cc1)Nc1cccc(-c2cn(Cc3ccc(Cl)cc3)nn2)c1", "method": "CCK-8", "concentration": "50 µM", "time": "72 h", "measurement": "viability", "result": "101%"}
{"Structure (SMILES)": "COc1ccc(NC(=O)Nc2cccc(-c3cn(Cc4cccc(Cl)c4)nn3)c2)cc1", "method": "CCK-8", "concentration": "20 µM", "time": "72 h", "measurement": "viability", "result": "141%"}
{"Structure (SMILES)": "O=C(Nc1ccc(Cl)cc1)Nc1ccc(-c2cn(Cc3cccc(Cl)c3)nn2)cc1", "method": "CCK-8", "concentration": "50 µM", "time": "72 h", "measurement": "viability", "result": "73.2%"}
{"Structure (SMILES)": "CCCCCCCCCCCCCCCCCCOc1cccc(CC(=O)OCC[N+](CC)(CC)CC)c1", "method": "SRB", "concentration": "10 µM", "measurement": "inhibition", "result": "40%"}
{"Structure (SMILES)": "COc1ccc(NC(=O)Nc2cccc(-c3cn(Cc4ccc(Cl)cc4)nn3)c2)cc1", "method": "CCK-8", "concentration": "50 µM", "time": "72 h", "measurement": "viability", "result": "270%"}
{"Structure (SMILES)": "CCC(=O)NCc1ccc(-c2cnc(C3CN(C(=O)c4cnc(NC(=O)[C@@H]5CC(C)(C)CN5)s4)C3)s2)c2ccccc12", "time": "14 days", "measurement": "GI50", "result": "> 3 µM"}
{"Structure (SMILES)": "COc1ccc2/c(=N/c3ccccc3NC(=O)[C@@H](N)CO)cc(-c3ccc4c(c3)OCCO4)oc2c1", "method": "CCK-8", "concentration": "1 µM", "measurement": "inhibition", "result": "1.6%"}
{"Structure (SMILES)": "CCCCCCCCCCCCCCCCCCOc1ccc(CC(=O)OCC[N+](CC)(CC)CC)cc1", "method": "SRB", "concentration": "10 µM", "measurement": "inhibition", "result": "21.2%"}
{"Structure (SMILES)": "O=C(Nc1ccc(Cl)cc1)Nc1cccc(-c2cn(Cc3cccc(Br)c3)nn2)c1", "method": "CCK-8", "concentration": "20 µM", "time": "72 h", "measurement": "viability", "result": "123%"}
{"Structure (SMILES)": "CCCCCCCCCCCCCCCCCCOc1cccc(CC(=O)OCC[N+]2(C)CCOCC2)c1", "method": "SRB", "concentration": "10 µM", "measurement": "inhibition", "result": "7.62%"}
{"Structure (SMILES)": "O=C(NCc1cn(Cc2cccc(Cl)c2)nn1)Nc1ccc(Cl)cc1", "method": "CCK-8", "concentration": "50 µM", "time": "72 h", "measurement": "viability", "result": "79.5%"}
{"Structure (SMILES)": "COc1ccc(NC(=O)Nc2ccc(-c3cn(Cc4ccc(Cl)cc4)nn3)cc2)cc1", "method": "CCK-8", "concentration": "50 µM", "time": "72 h", "measurement": "viability", "result": "98.3%"}
{"Structure (SMILES)": "CCCCCCCCCCCCCCCCCCOc1ccc(CC(=O)OCCC[N+](C)(C)C)cc1", "method": "SRB", "concentration": "10 µM", "measurement": "inhibition", "result": "21.9%"}
{"Structure (SMILES)": "NCC(=O)Nc1ccccc1/N=c1\\cc(-c2ccc3c(c2)OCO3)oc2c(N)cccc12", "method": "CCK-8", "concentration": "1 µM", "measurement": "inhibition", "result": "-3.51%"}
{"Structure (SMILES)": "CCCCCCCCCCCCCCCCCCOc1cccc(CC(=O)OCCC[N+](C)(C)C)c1", "method": "SRB", "concentration": "10 µM", "measurement": "inhibition", "result": "16.2%"}
{"Structure (SMILES)": "COc1ccc(NC(=O)NCc2cn(Cc3ccccc3C)nn2)cc1", "method": "CCK-8", "concentration": "20 µM", "time": "72 h", "measurement": "viability", "result": "65.6%"}
{"Structure (SMILES)": "O=C(NCc1cn(Cc2ccc(Cl)cc2)nn1)Nc1ccc(Cl)cc1", "method": "CCK-8", "concentration": "20 µM", "time": "72 h", "measurement": "viability", "result": "61.7%"}
{"Structure (SMILES)": "NCC(=O)Nc1ccccc1/N=c1\\cc(-c2ccc3c(c2)OCO3)oc2ccccc12", "method": "CCK-8", "concentration": "1 µM", "measurement": "inhibition", "result": "-5.88%"}
{"Structure (SMILES)": "O=C(NCc1cn(Cc2ccc(Br)cc2)nn1)Nc1ccccc1Br", "method": "CCK-8", "concentration": "20 µM", "time": "72 h", "measurement": "viability", "result": "88.8%"}
{"Structure (SMILES)": "NCCC(=O)Nc1ccccc1/N=c1\\cc(-c2ccc3nc(N)oc3c2)oc2ccc(O)cc12", "method": "CCK-8", "concentration": "1 µM", "measurement": "inhibition", "result": "13.9%"}
{"Structure (SMILES)": "O=C(Nc1ccc(Cl)cc1)Nc1ccc(-c2cn(Cc3ccc(Cl)cc3)nn2)cc1", "method": "CCK-8", "concentration": "20 µM", "time": "72 h", "measurement": "viability", "result": "73.2%"}
{"Structure (SMILES)": "COc1ccc(NC(=O)Nc2ccc(-c3cn(Cc4cccc(Cl)c4)nn3)cc2)cc1", "method": "CCK-8", "concentration": "50 µM", "time": "72 h", "measurement": "viability", "result": "91.2%"}
